Experimental data as given in ChEMBL document CHEMBL4725355, “Design, Synthesis, and Preclinical Evaluation of 3-Methyl-6-(5-thiophenyl)-1,3-dihydro-imidazo[4,5-b]pyridin-2-ones as Selective GluN2B Negative Allosteric Modulators for the Treatment of Mood Disorders” (J Med Chem, 2020).

Tests used:
[1] = target: T1, Aryl hydrocarbon receptor (Homo sapiens, UniProt P35869); assay: Activation of human AHR expressed in human 1A2-DRE cells assessed as induction of CYP1A by luciferase reporter gene assay relative to control; format: ADME, cell-based
T1 sequence (P35869 whole entry): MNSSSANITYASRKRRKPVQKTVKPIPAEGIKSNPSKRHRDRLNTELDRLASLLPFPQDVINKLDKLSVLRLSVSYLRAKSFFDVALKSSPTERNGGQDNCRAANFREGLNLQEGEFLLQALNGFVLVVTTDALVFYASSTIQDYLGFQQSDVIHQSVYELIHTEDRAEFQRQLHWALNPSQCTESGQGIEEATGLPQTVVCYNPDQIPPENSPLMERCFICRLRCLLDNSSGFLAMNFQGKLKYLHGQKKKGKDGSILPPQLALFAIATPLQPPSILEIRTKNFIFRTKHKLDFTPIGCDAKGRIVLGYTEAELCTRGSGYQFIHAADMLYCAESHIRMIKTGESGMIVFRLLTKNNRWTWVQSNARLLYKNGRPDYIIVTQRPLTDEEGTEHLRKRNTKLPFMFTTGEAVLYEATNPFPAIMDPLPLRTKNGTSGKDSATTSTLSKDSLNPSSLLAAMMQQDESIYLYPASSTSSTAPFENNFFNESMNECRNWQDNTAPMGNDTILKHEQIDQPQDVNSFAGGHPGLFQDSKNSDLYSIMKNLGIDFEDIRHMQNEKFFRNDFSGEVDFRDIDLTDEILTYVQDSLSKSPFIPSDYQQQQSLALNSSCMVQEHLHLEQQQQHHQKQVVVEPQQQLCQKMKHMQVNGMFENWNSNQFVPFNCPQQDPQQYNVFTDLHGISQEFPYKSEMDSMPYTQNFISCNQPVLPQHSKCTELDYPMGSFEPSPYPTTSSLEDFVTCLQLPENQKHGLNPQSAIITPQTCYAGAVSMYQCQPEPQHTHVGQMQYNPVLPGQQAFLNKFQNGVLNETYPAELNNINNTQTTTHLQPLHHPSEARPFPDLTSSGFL
Procedure, shortened: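 Luciferase reporter lines were used. DPX2 is HepG2 carrying human PXR plus a CYP3A4 promoter-luciferase construct. 1A2-DRE carries human AhR plus a CYP1A2 promoter with 3 DRE copies. Luminescence was read with ONE-Glo. Activation was expressed relative to rifampicin (PXR) or omeprazole (AhR).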

[2] = Intrinsic clearance in dog liver microsomes at 1 uM after 5 to 60 mins in presence of NADPH by LC-MS/MS analysis; format: ADME, Canis lupus familiaris, Microsome; settings: time 5-60 min, read-out: CLH
Cytochrome P450 3A4 [3] = target: T2, Cytochrome P450 3A4 (Homo sapiens, UniProt P08684); assay: Inhibition of CYP3A4 in human liver microsomes using testosterone as substrate measured after 15 mins by LC-MS/MS analysis; format: ADME
T2 sequence (P08684 whole entry, canonical isoform): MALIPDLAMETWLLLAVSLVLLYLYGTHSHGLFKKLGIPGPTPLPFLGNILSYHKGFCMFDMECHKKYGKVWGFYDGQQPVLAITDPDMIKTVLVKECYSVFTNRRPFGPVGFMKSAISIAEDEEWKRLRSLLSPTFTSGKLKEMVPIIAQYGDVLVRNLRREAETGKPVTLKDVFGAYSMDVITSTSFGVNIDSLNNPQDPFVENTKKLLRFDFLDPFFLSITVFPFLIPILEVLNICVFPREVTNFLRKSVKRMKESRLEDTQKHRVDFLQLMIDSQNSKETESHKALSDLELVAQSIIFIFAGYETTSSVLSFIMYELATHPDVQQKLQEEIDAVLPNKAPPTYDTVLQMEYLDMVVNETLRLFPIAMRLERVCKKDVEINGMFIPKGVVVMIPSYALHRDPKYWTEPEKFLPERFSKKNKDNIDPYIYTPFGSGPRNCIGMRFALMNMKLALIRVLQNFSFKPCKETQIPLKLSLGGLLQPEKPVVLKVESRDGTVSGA
Procedure, shortened: (§1)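 Human liver microsomes incubated with isoform-specific probe substrates and the test compound at concentrations up to 20 µM. IC50 derived from inhibition of metabolite formation; mean of two independent experiments, with known specific inhibitors as positive controls.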

[4] = AUC (0 to 24 hrs) in Sprague-Dawley rat at 500 mg/kg/day, po administered as nanosuspension measured for 14 days measured post last dose by LC-MS/MS analysis; format: ADME, organism-based; set-up: route oral, dose 500 mg/kg/day, time 14 day; settings: in vivo
Procedure, shortened: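 Repeated daily oral dosing of the nanosuspension to rats for 14 days, up to 500 mg/kg/day.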

[5] = Solubility of compound in phosphate buffer at pH 2 measured after 3 days; format: physicochemical; settings: time 3 day
Procedure, shortened: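 Solubility in aqueous buffer at pH 2 and pH 7, and in simulated gastric and intestinal fluids.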

[6] = (§2) Ratio of Cmax in Sprague-Dawley rat at 1000 mg/kg, po administered via gavage after 24 hrs using HPMC formulation by LC-MS/MS analysis to EC70 for ex vivo receptor occupancy at GluN2B in po dosed Sprague-Dawley rat assessed as 3-[3H] 1-(azetidin-1-yl)-2-[6-(4-fluoro-3-methyl-phenyl)pyrrolo[3,2-b]pyridin-1-yl]-ethanone labelling; format: ADME, organism-based
[7] = Ex vivo receptor occupancy at GluN2B in Sprague-Dawley rat assessed as 3-[3H] 1-(azetidin-1-yl)-2-[6-(4-fluoro-3-methyl-phenyl)pyrrolo[3,2-b]pyridin-1-yl]-ethanone labelling at 3 mg/kg, po measured after 0.5 hrs by autoradiography; format: functional
Procedure, shortened: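 Rats dosed orally at 3 mg/kg in 20% HP-β-CD; brains taken at 0.5, 2 and 6 h. Ex vivo autoradiography of brain slices with the ³H pyrrolo[3,2-b]pyridine GluN2B tracer. Labelling expressed relative to matching brain areas of vehicle-treated animals; n=2, ± SEM.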

[8] = Cmax in Sprague-Dawley rat at 100 mg/kg, po administered via gavage after 24 hrs using nanosuspension formulation by LC-MS/MS analysis; format: ADME, organism-based; set-up: route oral, dose 100 mg/kg, time 24 hrs; settings: in vivo
Procedure, shortened: (§3)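 Single oral gavage dose to male Sprague Dawley rats, 3 per dose level. Vehicles were a standard suspension in 5% HPMC (125, 250, 500 or 1000 mg/kg) or a nanosuspension (API:polymer 4:1), with stock diluted in vehicle on the day of dosing (100, 250 or 500 mg/kg). Blood was sampled at time points from 0.5 to 24 h.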

[9] = Volume of distribution at steady state in Sprague-Dawley rat at 0.5 mg/kg, iv or 2.5 mg/kg, po using 1:1 PEG-400/water formulation by LC-MS/MS analysis; format: ADME, organism-based; settings: in vivo
Procedure, shortened: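 Rat PK at 0.5 mg/kg i.v. and 2.5 mg/kg p.o., vehicle 1:1 PEG400/water. n=3, values given as mean ± SD.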

Cytochrome P450 3A4 [10] = target: T2, Cytochrome P450 3A4; assay: Inhibition of CYP3A4 in human liver microsomes using nifedipine as substrate measured after 15 mins by LC-MS/MS analysis; format: ADME; procedure, shortened: as §1
[11] = Tmax in Sprague-Dawley rat at 1000 mg/kg, po administered via gavage after 24 hrs using HPMC formulation by LC-MS/MS analysis; format: ADME, organism-based; settings: in vivo
Procedure, shortened: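 Single oral gavage of a 5% HPMC suspension at 125, 250, 500 or 1000 mg/kg to male Sprague Dawley rats, 3 per group. Plasma was sampled at 6 time points from 0.5 to 24 h.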

[12] = as §2, with “125” for “1000”; format: ADME, organism-based
[13] = Cmax in mouse at 2.5 mg/kg, po by LC-MS/MS analysis; format: ADME, organism-based; set-up: route oral, dose 2.5 mg/kg; settings: in vivo
[14] = Drug level in Sprague-Dawley rat brain cortex at 0.03 mg/kg, iv after 5 to 120 mins by LC-MS/MS analysis; format: ADME, organism-based; settings: in vivo, time 5-120 min
Procedure, shortened: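 Single i.v. dose of 0.03 mg/kg in 50% (w/v) PEG/water, pH 7.4; rats n=3 per group, killed at 5, 10, 30, 60 and 120 min. Cerebellum, cortex, striatum and hippocampus dissected, weighed and homogenized; drug quantified by LC-MS/MS and normalized to tissue weight. P<0.05 taken as significant versus cerebellum.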

[15] = Clearance in dog at 0.1 mg/kg, iv by LC-MS/MS analysis; format: ADME, organism-based, Canis lupus familiaris; settings: in vivo
Cytochrome P450 3A4 [16] = target: T2, Cytochrome P450 3A4; assay: Inhibition of CYP3A4 in human liver microsomes using midazolam as substrate measured after 15 mins by LC-MS/MS analysis; format: ADME; procedure, shortened: as §1
[17] = Cmax in Sprague-Dawley rat at 250 mg/kg, po administered via gavage after 24 hrs using HPMC formulation by LC-MS/MS analysis; format: ADME, organism-based; set-up: route oral, time 24 hrs, dose 250 mg/kg; settings: in vivo; procedure, shortened: as §3

Activity [1]: < 20%
microsomal CLint at 1 µM [2]: 14.7 µL/min/mg
IC50 (Cytochrome P450 3A4 [3]): > 50 µM
AUC at 336 h [4]: 222 µg·h/mL
solubility at 72 h [5]: < 4 µM
Ratio [6]: 10
Cmax [8]: 9000 ng/mL
Vdss [9]: 1.9 L/kg
IC50 (Cytochrome P450 3A4 [10]): > 50 µM
Tmax [11]: 2.3 h
Ratio [12]: 6
Cmax [13]: 413 ng/mL
Drug uptake [14]: Active
clearance [15]: 17 mL/min/kg
IC50 (Cytochrome P450 3A4 [16]): > 50 µM
Cmax [17]: 5480 ng/mL
Structure (SMILES): Cn1c(=O)n(CC(=O)N2CCC2)c2cc(-c3ccc(C(F)(F)F)s3)cnc21
Occ [7]: 87%
